Data taken from ChEMBL document CHEMBL1132645, “Novel arylpyrazino[2,3-c][1,2,6]thiadiazine 2,2-dioxides as inhibitors of platelet aggregation. 1. Synthesis and pharmacological evaluation” (1999).

Experiments:
Type in all cases: functional
[1] = organism: Oryctolagus cuniculus; experiment: Compound was screened for its platelet aggregation induced by adenosine diphosphate in vitro in rabbit; design: concentration or dose not given beside the values
Outline: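 Rabbit citrated PRP (male New Zealand white, 2.5–3.5 kg, cardiac puncture), adjusted to 5 × 10⁵ platelets/μL with PPP. Compound in DMSO preincubated 10 min at 37 °C, then ADP 1–2 μM added. Born aggregometry read at 5 min. Single fixed concentration; result is percent inhibition of maximal amplitude against paired vehicle controls.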

[2] = organism: Oryctolagus cuniculus; experiment: Compound was screened for its platelet aggregation induced by arachidonic acid in vitro in rabbit
Outline: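 Rabbit citrated PRP, 5 × 10⁵ platelets/μL, compound preincubated in DMSO 10 min at 37 °C, then arachidonic acid 1 mM. Born aggregometry at 5 min, triplicate for each concentration. Value is EC100, the lowest concentration giving complete inhibition, read from concentration–response data.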

[3] = tested on: Rattus norvegicus; experiment: In vivo inhibitory activity after 120 min of 100 mg/kg oral administration induced by I-BOP in rats; details: 2 h
Outline: (§1)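 Male Wistar rats, 200–250 g, fasted overnight, were dosed by oral gavage with compound suspended in 0.25% carboxymethylcellulose in 10% Tween 80 (10 mL/kg). Blood was drawn by cardiac puncture under ether at 30 or 120 min and anticoagulated with heparin 1 U/mL final. PRP was diluted to (4–5) × 10⁵ cells/μL. Agonists: AA 0.4 mM, collagen 1–2 μg/mL, I-BOP 225–250 nM. Percent inhibition read at 5 min; 3–5 determinations, mean ± SEM.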

[4] = tested on: Rattus norvegicus; experiment: In vivo inhibitory activity after 120 min of 100 mg/kg oral administration induced by arachidonic acid in rats; details: 2 h; outline: as §1
[5] = tested on: Rattus norvegicus; experiment: In vivo inhibitory activity after 120 min of 100 mg/kg oral administration induced by collagen in rats; details: 2 h; outline: as §1
[6] = tested on: Rattus norvegicus; experiment: In vivo inhibitory activity after 30 min of 100 mg/kg oral administration induced by I-BOP in rats; details: 0.5 h; outline: as §1
[7] = tested on: Rattus norvegicus; experiment: In vivo inhibitory activity after 30 min of 100 mg/kg oral administration induced by arachidonic acid in rats; details: 0.5 h; outline: as §1
[8] = tested on: Rattus norvegicus; experiment: In vivo inhibitory activity after 30 min of 100 mg/kg oral administration induced by collagen in rats; details: 0.5 h; outline: as §1
[9] = tested on: Rattus norvegicus; experiment: In vivo inhibitory activity after 120 min of 25 mg/kg oral administration induced by I-BOP in rats; details: 2 h
[10] = tested on: Rattus norvegicus; experiment: In vivo inhibitory activity after 120 min of 25 mg/kg oral administration induced by arachidonic acid in rats; details: 2 h
[11] = tested on: Rattus norvegicus; experiment: In vivo inhibitory activity after 120 min of 25 mg/kg oral administration induced by collagen in rats; details: 2 h
[12] = organism: Homo sapiens; experiment: Compound was screened for its platelet aggregation induced by collagen in vitro in human platelets at conc 1 mM
Outline: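 Human citrated PRP (blood from consenting volunteers, 3.8% trisodium citrate 9:1; PRP 250g 10 min, PPP 2000g 20 min, room temperature), adjusted to 3 × 10⁵ platelets/μL with PPP. Compounds in DMSO preincubated 10 min at 37 °C. Agonists: AA 1 mM, collagen 1–2 μg/mL, U46619 1.4 μM, I-BOP 225–250 nM. Born turbidimetric aggregometry read 5 min after agonist; inhibition of maximal amplitude versus paired vehicle; 3–4 determinations, mean ± SEM.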

## NC(=O)CN1c2nc(-c3ccccc3)c(-c3ccccc3)nc2C(N)=NS1(=O)=O
[1]
  Inhibitory response: 47%
[2]
  EC100: 0.003 mg/mL

## CN1c2nc(-c3ccccn3)c(-c3ccccn3)nc2C(N)=NS1(=O)=O
[1]
  Inhibitory response: 43%
[2]
  EC100: 0.003 mg/mL

## CN1c2ncc(-c3ccccc3)nc2C(N)=NS1(=O)=O
[1]
  Inhibitory response: 43%
[2]
  EC100: 0.0003 mg/mL

## CN1c2nc(-c3ccco3)c(-c3ccco3)nc2C(N)=NS1(=O)=O
[1]
  Inhibitory response: 63%
[2]
  EC100: 0.001 mg/mL

## CCN1c2nc(C)c(-c3ccccc3)nc2C(N)=NS1(=O)=O
[1]
  Inhibitory response: 47%
[2]
  EC100: 0.001 mg/mL
[3]
  inhibition in vivo at 100 mg/kg: 50.3%
[4]
  inhibition in vivo at 100 mg/kg: 48.8%
[5]
  inhibition in vivo at 100 mg/kg: 47.2%
[6]
  inhibition in vivo at 100 mg/kg: 59.6%
[7]
  inhibition in vivo at 100 mg/kg: 20%
[8]
  inhibition in vivo at 100 mg/kg: 93.5%

## O=C(O)CCn1c2c(c3ccccc31)CC(NS(=O)(=O)c1ccc(F)cc1)CC2 (stereo not given)
[9]
  inhibition in vivo at 25 mg/kg: 72.5%
[10]
  inhibition in vivo at 25 mg/kg: 74.2%
[11]
  inhibition in vivo at 25 mg/kg: 95.3%

## CCOC(=O)CN1c2nc(-c3ccccc3)c(-c3ccccc3)nc2C(N)=NS1(=O)=O
[1]
  Inhibitory response: 30%
[2]
  EC100: 0.0001 mg/mL

## CCN1c2nc(-c3ccccc3)c(Cl)nc2C(N)=NS1(=O)=O
[1]
  Inhibitory response: 23%
[2]
  EC100: 0.01 mg/mL

## CC(C)(C)OC(=O)CN1c2nc(-c3ccccc3)c(-c3ccccc3)nc2C(N)=NS1(=O)=O
[1]
  Inhibitory response: 32%
[2]
  EC100: 0.001 mg/mL

## CCN1c2nc(-c3ccccc3)c(-c3ccccc3)nc2C(N)=NS1(=O)=O
[1]
  Inhibitory response: 46%
[2]
  EC100: 0.0003 mg/mL
[3]
  inhibition in vivo at 100 mg/kg: 30%
[4]
  inhibition in vivo at 100 mg/kg: 1%
[5]
  inhibition in vivo at 100 mg/kg: 26.3%
[6]
  inhibition in vivo at 100 mg/kg: 100%
[7]
  inhibition in vivo at 100 mg/kg: 6.5%
[8]
  inhibition in vivo at 100 mg/kg: 82.6%

## NC1=NS(=O)(=O)N(Cc2ccccc2)c2nc(-c3ccccc3)c(-c3ccccc3)nc21
[1]
  Inhibitory response: 30%
[2]
  EC100: 0.003 mg/mL

## CCOC(=O)CN1c2nc(-c3ccccc3)c(Br)nc2C(N)=NS1(=O)=O
[1]
  Inhibitory response: 36%
[2]
  EC100: 0.01 mg/mL

## CCN1c2nc(-c3cccs3)c(-c3cccs3)nc2C(N)=NS1(=O)=O
[1]
  Inhibitory response: 43%
[2]
  EC100: 0.003 mg/mL

## CCN1c2nc(-c3ccccc3)c(C)nc2C(N)=NS1(=O)=O
[1]
  Inhibitory response: 59%
[2]
  EC100: 0.001 mg/mL

## Nc1ncnc2c1ncn2[C@@H]1O[C@H](CO)[C@@H](O)[C@H]1O [ADENOSINE]
[1]
  Inhibitory response: 64%

## CC(=O)Oc1ccccc1C(=O)O [ASPIRIN]
[12]
  inhibition at 1000 µM: 94%
[2]
  EC100: 0.0025 mg/mL
[3]
  inhibition in vivo at 100 mg/kg: 0.9%
[4]
  inhibition in vivo at 100 mg/kg: 93.8%
[5]
  inhibition in vivo at 100 mg/kg: 84.6%

## Clc1ccccc1CN1CCc2sccc2C1 [TICLOPIDINE]
[3]
  inhibition in vivo at 100 mg/kg: 57.1%
[4]
  inhibition in vivo at 100 mg/kg: 0.9%
[5]
  inhibition in vivo at 100 mg/kg: 98.7%
